RAD54 inh – inhibitors of human RAD54 branch migration. 360,000 tested, 0.14% active. Q92698. inhibition, % at 10.4 µM. AID 602329. RAD54 Holliday junction branch migration, FAM/BHQ fluorescence;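 active means mean normalized replicate activity at least 40 and at least half of replicates scoring 40 or more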;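 further: inhibitors cause a drop in the FAM fluorescence signal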
Target sequence (Q92698 whole entry, looked up): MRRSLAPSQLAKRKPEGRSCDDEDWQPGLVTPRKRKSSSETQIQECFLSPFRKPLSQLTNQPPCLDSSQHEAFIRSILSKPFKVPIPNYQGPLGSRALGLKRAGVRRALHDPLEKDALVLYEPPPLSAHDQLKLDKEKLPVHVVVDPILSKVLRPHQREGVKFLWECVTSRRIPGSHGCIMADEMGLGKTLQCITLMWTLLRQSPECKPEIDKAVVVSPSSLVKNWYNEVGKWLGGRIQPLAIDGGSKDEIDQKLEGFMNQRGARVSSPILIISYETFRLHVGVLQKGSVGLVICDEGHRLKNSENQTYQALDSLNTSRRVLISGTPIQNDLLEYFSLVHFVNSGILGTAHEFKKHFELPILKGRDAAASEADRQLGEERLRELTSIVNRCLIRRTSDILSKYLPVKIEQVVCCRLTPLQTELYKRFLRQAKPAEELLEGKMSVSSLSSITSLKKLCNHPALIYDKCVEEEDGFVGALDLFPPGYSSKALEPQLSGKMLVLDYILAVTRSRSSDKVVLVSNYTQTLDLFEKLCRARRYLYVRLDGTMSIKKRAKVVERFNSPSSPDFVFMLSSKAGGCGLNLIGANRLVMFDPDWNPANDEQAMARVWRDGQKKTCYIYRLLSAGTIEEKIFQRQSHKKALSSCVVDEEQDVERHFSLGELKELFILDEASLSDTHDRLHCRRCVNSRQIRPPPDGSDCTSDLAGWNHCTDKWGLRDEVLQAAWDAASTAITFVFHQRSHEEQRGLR
VIM-2 inh – blocks Pseudomonas aeruginosa VIM-2 metallo-beta-lactamase; inhibition, % at 5.6 µM; 290,000 tested, 0.89% active; AID 1527; purified VIM-2, nitrocefin hydrolysis, epi-absorbance fluorescence;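 active means inhibition above the mean of all tested compounds plus 3 SD, cutoff set per screening run, cut at about 7.5% in these data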;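 further: red hydrolysis product quenches plate fluorescence so inhibitors raise well fluorescence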
PvdQ inh – blocks Pseudomonas aeruginosa PvdQ acylase activity; purified PvdQ acylase, fluorescence plate reader; inhibition, % at 10 µM; 340,000 tested, 0.063% active; AID 488965; in the data active means inhibition above about 30%, passing the limit was not always enough
DNA FID counter – counter-screen for HCV NS3 helicase inhibitors: DNA intercalator displacement | 290,000 tested, 0.17% active | inhibition, % at 7.9 µM | DNA fluorescent intercalator displacement, fluorescence; in the data active means inhibition above about 37%;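 further: higher means more ethidium bromide displaced from hairpin DNA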
IMP-1 inhibitor – inhibitors of Pseudomonas aeruginosa IMP-1 metallo-beta-lactamase. purified IMP-1, nitrocefin hydrolysis, epi-absorbance fluorescence. inhibition, % at 5.6 µM. 290,000 tested, 0.45% active. AID 1556;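 active means inhibition above the mean plus 3 SD of all compounds in the same screening run, cut at about 4.5% in these data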
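Assay system: purified recombinant IMP-1 beta-lactamase. Input: IMP-1 0.2 nM before substrate addition. Buffer or medium: Zinc- and detergent-supplemented HEPES buffer, pH 7.1. Schedule: 25 °C, 15 min preincubation, 25 min reaction. Signal: Epi-absorbance fluorescence, 480 nm excitation, 530 nm emission. Evaluation: percent inhibition from optical density relative to buffer-blank wells.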
Each line names hits and unclear results; the compound was inactive in the other large screens. Hits are enriched below; roughly 1% of the tested compounds scored in any of these assays.

C=CCn1c(O)c(C(C)=NC2CCN(Cc3ccccc3)CC2)c(=O)[nH]c1=O	VIM-2 inh 8.7 (no result: PvdQ inh)
Cc1cc(=O)oc2cc(OCC(=O)N3CCN(Cc4ccccc4)CC3)ccc12	none (no result: VIM-2 inh, DNA FID counter, IMP-1 inhibitor)
COc1ccc(C(C)=O)cc1CC(C(=O)c1ccc(Br)cc1)N(C)C (centres undefined)	IMP-1 inhibitor 6.0 (no result: RAD54 inh)
CCOC(=O)c1ccc(NC(=O)c2c(O)[nH]c(=O)[nH]c2=O)cc1	VIM-2 inh 59, IMP-1 inhibitor 78
CN1/C(=C\C=C2C(=O)NC(=O)NC2=O)C(C)(C)c2ccccc21	none (no result: RAD54 inh)
O=P(O)(O)Cc1c(Cl)cccc1Cl	VIM-2 inh 12
Nc1c(C(=O)NCc2ccco2)c2nc3ccccc3nc2n1CCN1CCCCC1	RAD54 inh 75
CC(=O)c1ccc2c(c1)C1C(Cl)C(Sc3ccccc3[N+](=O)[O-])CC1C(c1ccccc1[N+](=O)[O-])N2 (centres undefined)	none
COc1ccc(Cn2c(N)c(C(=O)NCc3ccco3)c3nc4ccccc4nc32)cc1OC	none
O=C1C(=O)c2cccc3cccc1c23	IMP-1 inhibitor 5.1 (no result: RAD54 inh)
CCOC(=O)[C@@H]1[C@@H]2NC(=S)N(C)[C@@]1(COCc1ccc(OC)cc1)Oc1ccccc12	none (no result: VIM-2 inh, PvdQ inh, DNA FID counter, IMP-1 inhibitor)
C[N+]12CCC(CC1)C(C(O)(c1ccccc1)c1cccs1)C2 (centres undefined)	IMP-1 inhibitor 12
Cc1c(C=C2C(=O)N(C)C(=S)N(C)C2=O)c2ccccc2n1CC(=O)NCC1CCCO1 (centres undefined)	IMP-1 inhibitor 19
CN1CCN(c2ccc([N+](=O)[O-])c(N/N=C3\CN4CCC3CC4)c2)CC1	RAD54 inh 70, DNA FID counter 42
Nc1c2c(nc3sc4c(c13)CCCC4)CCCC2	VIM-2 inh 12
CN1C(=O)/C(=C/c2ccc(Cl)s2)C(=O)NC1=S	IMP-1 inhibitor 9.7
CCOc1ccccc1C1SCC(=O)Nc2c1c(=O)[nH]n2C(CC)CC (centres undefined)	VIM-2 inh 11
C[C@]12CC[C@H]3[C@@H](CCC4=CC(=O)CC[C@@H]43)[C@@H]1CC[C@@H]2O	none (no result: VIM-2 inh, DNA FID counter, IMP-1 inhibitor)
O=C(O)[C@H]1[C@H](CO)[C@H]2Cn3c(ccc(-c4ccccc4)c3=O)[C@@H]1N2C(=O)C1CCCCC1	none (no result: VIM-2 inh, PvdQ inh, DNA FID counter, IMP-1 inhibitor)
CN1CCN(c2cccc3c2C(=O)c2ccccc2C3=O)CC1	RAD54 inh 79, DNA FID counter 60
C[C@]12CCC3C(CC[C@H]4C[C@@H](O)CC[C@]34C)C1CC[C@@H]2OC(=O)[C@H](N)CCCCN (some centres undefined)	RAD54 inh 66 (no result: VIM-2 inh, DNA FID counter, IMP-1 inhibitor)
C[C@]12CC[C@@H]3c4ccc(O)c(O)c4CC[C@H]3[C@@H]1CC[C@@H]2O	IMP-1 inhibitor 14
CC1(C)OC(c2ccccc2)=C/C(=C/C=C2C(=O)NC(=O)NC2=O)O1	IMP-1 inhibitor 4.6 (no result: RAD54 inh)
NP(=O)(Oc1ccc(Cl)cc1)Oc1ccc(Cl)cc1	IMP-1 inhibitor 7.7 (no result: RAD54 inh)
O=C(Cn1cc(C=C2C(=O)NC(=O)NC2=O)c2ccccc21)NCC1CCCO1 (centres undefined)	none
Cc1ccccc1-c1ccc([C@H]2[C@H]3CN(C(=O)Cc4ccccn4)CCCCN3[C@H]2CO)cc1	none (no result: VIM-2 inh, PvdQ inh, DNA FID counter, IMP-1 inhibitor)
CC(=O)c1ccc2c(c1)C1C(Cl)C(Sc3ccccc3[N+](=O)[O-])CC1C(c1ccccc1)N2 (centres undefined)	IMP-1 inhibitor 5.7
Cc1cc(=O)oc2cc(OCC(=O)N3CCN(Cc4ccc5c(c4)OCO5)CC3)ccc12	VIM-2 inh 9.7
O=C1NC(=O)C(CCc2ccncc2)(c2ccccc2)C(=O)N1	IMP-1 inhibitor 6.1
O=C(Cc1cccnc1)N1CCCCN2[C@H](C1)[C@@H](c1ccc(C#CC3(O)CCCC3)cc1)[C@@H]2CO	none (no result: VIM-2 inh, PvdQ inh, DNA FID counter, IMP-1 inhibitor)
O=P(O)(O)Cc1ccccc1OP(=O)(c1ccccc1)c1ccccc1	VIM-2 inh 9.9
CCCC(C)n1[nH]c(=O)c2c1NC(=O)CSC2c1ccccc1 (centres undefined)	none
CCOC(=O)c1c(-n2c(C)cc(/C=C3\C(=O)NC(=O)N(C)C3=O)c2C)sc2c1CCCC2	none
O=C(Cc1ccccc1)N1C[C@H]2[C@@H](c3ccccc31)[C@H](CO)N2Cc1ccccc1	none (no result: VIM-2 inh, PvdQ inh, DNA FID counter, IMP-1 inhibitor)
CCCN1[C@@H]2c3ccc(-c4ccc(F)cc4)c(=O)n3C[C@H]1[C@H](CO)[C@H]2C(=O)OC	none (no result: VIM-2 inh, PvdQ inh, DNA FID counter, IMP-1 inhibitor)
Cc1cc(/C=C2\C(=O)NC(=O)N(c3ccc(Cl)cc3)C2=O)c(C)n1-c1sc2c(c1C#N)CCCC2	IMP-1 inhibitor 5.3 (no result: RAD54 inh)
CCCCCCCSc1cc(OC)c(CCN(C)C)cc1OC	none (no result: RAD54 inh)
O=C(Cc1ccncc1)N1CCCCN2[C@H](CO)[C@H](c3ccc(C#Cc4ccccc4F)cc3)[C@H]2C1	none (no result: VIM-2 inh, PvdQ inh, DNA FID counter, IMP-1 inhibitor)
COC(=O)[C@H]1[C@H](CO)[C@H]2Cn3c(ccc(-c4ccccc4F)c3=O)[C@@H]1N2Cc1ccncc1	none (no result: VIM-2 inh, PvdQ inh, DNA FID counter, IMP-1 inhibitor)
NP(=O)(Oc1ccccc1)Oc1ccccc1	none (no result: VIM-2 inh, DNA FID counter, IMP-1 inhibitor)
CCCCCSc1cc(OC)c(CCN)cc1OC	DNA FID counter 39
COc1cccc(-c2ccc([C@@H]3[C@H](CO)N4CCCCN(C(=O)Cc5ccncc5)C[C@@H]34)cc2)c1	none (no result: VIM-2 inh, PvdQ inh, DNA FID counter, IMP-1 inhibitor)
COc1ccc(C#Cc2ccc([C@H]3[C@H]4CN(C(=O)Cc5ccccc5)CCCCN4[C@H]3CO)cc2)cc1	none (no result: VIM-2 inh, PvdQ inh, DNA FID counter, IMP-1 inhibitor)
Cc1cc(OCC(=O)N2CCC(C(N)=O)CC2)c2c3c(c(=O)oc2c1)CCCC3	VIM-2 inh 8.6
CC(=O)C1CCC2C3CCC4CC(O)CCC4(C)C3CCC12C (centres undefined)	none (no result: VIM-2 inh, DNA FID counter, IMP-1 inhibitor)
COC(=O)[C@H]1[C@H](CO)[C@H]2Cn3c(ccc(C4=CCCCC4)c3=O)[C@@H]1N2CC1CC1	none (no result: VIM-2 inh, PvdQ inh, DNA FID counter, IMP-1 inhibitor)
COC(=O)C1C=C2c3cccc4[nH]cc(c34)CC2N(C)C1 (centres undefined)	IMP-1 inhibitor 6.8 (no result: RAD54 inh, PvdQ inh)
Cc1cc(OC(C)C(=O)NCc2cccnc2)c2c3c(c(=O)oc2c1)CCC3 (centres undefined)	VIM-2 inh 8.4

Source: PubChem BioAssay (several laboratories)
